Source: ChEMBL document CHEMBL2401676, “Synthesis and biological evaluation of pyrrolidine derivatives as novel and potent sodium channel blockers for the treatment of ischemic stroke” (Bioorg Med Chem Lett, 2013)
pIC50: −log10 of the molar value.

Tests used:
hERG (KCNH2) = hERG (KCNH2) (Homo sapiens, UniProt Q12809); assay: Inhibition of human ERG channel expressed in HEK293 cells at 1 uM by voltage patch clamp technique; type: cell-based; details: HEK293 cells that express hERG
[1] = Inhibition of sodium channel in Wistar rat cerebrocortical synaptosomes assessed as inhibition of veratridine-induced depolarization using rhodamine-6G by spectrofluorometry; type: subcellular, Brain
[2] = Neuroprotective activity in guinea pig papillary muscles assessed as action potential duration at 90% repolarization at 3 uM after 30 mins relative to control; type: functional, Cavia porcellus, Muscle tissue
How it was run: (§1)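 Intracellular action potentials were evoked by 1 ms pulses at 1.5–3 times the voltage threshold, with all solutions held at 36 °C. APD90 was recorded before and 30 min after compound exposure and expressed against the pre-treatment value.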

[3] = Neuroprotective activity in guinea pig papillary muscles assessed as action potential duration at 90% repolarization at 30 uM after 30 mins relative to control; type: functional, Cavia porcellus, Muscle tissue; how it was run: as §1
[4] = Neuroprotective activity in guinea pig papillary muscles assessed as action potential duration at 90% repolarization at 10 uM after 30 mins relative to control; type: functional, Cavia porcellus, Muscle tissue; how it was run: as §1
Rattus norvegicus [5] = assay: Neuroprotective activity in Wistar rat transient middle cerebral artery occlusion model at 0.8 mg/kg, sc administered 30 mins after occlusion; type: functional; details: route subcutaneous
How it was run: (§2)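 Female Wistar rats, 8 weeks old, underwent 90 min transient MCAO followed by reperfusion. Drug was given sc 30 min after occlusion at 0.8, 2.5 or 8.2 mg/kg, and controls received an equal volume of saline. At 24 h the brain was cut into 7 slices and TTC-stained. Infarct area per slice was measured by image analysis and summed to infarct volume; n = 5–6, mean ± SEM, Student's t-test.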

Rattus norvegicus [6] = assay: Neuroprotective activity in Wistar rat transient MCAO model assessed as reduction in cerebral infarction size at 8.2 mg/kg, sc (reference value: 379.8 +/- 43.8 mm'3); type: functional; details: route subcutaneous; how it was run: as §2
Rattus norvegicus [7] = assay: Neuroprotective activity in Wistar rat transient middle cerebral artery occlusion model at 8.2 mg/kg, sc administered 30 mins after occlusion; type: functional; details: route subcutaneous; how it was run: as §2
Rattus norvegicus [8] = assay: Neuroprotective activity in Wistar rat transient middle cerebral artery occlusion model at 2.5 mg/kg, sc administered 30 mins after occlusion; type: functional; details: route subcutaneous; how it was run: as §2
[9] = Neuroprotective activity in guinea pig papillary muscles assessed as action potential duration at 90% repolarization at 100 uM after 30 mins relative to control; type: functional, Cavia porcellus, Muscle tissue
How it was run: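 Action potentials were evoked by 1 ms stimuli at 1.5–3 times threshold voltage, with all solutions kept at 36 °C. APD90 was recorded before compound exposure and again 30 min after.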

Rattus norvegicus [10] = assay: Neuroprotective activity in sc dosed Wistar rat transient middle cerebral artery occlusion model administered 30 mins after occlusion; type: functional, organism-based; how it was run: as §2

Sequence of hERG (KCNH2) (Q12809 whole entry): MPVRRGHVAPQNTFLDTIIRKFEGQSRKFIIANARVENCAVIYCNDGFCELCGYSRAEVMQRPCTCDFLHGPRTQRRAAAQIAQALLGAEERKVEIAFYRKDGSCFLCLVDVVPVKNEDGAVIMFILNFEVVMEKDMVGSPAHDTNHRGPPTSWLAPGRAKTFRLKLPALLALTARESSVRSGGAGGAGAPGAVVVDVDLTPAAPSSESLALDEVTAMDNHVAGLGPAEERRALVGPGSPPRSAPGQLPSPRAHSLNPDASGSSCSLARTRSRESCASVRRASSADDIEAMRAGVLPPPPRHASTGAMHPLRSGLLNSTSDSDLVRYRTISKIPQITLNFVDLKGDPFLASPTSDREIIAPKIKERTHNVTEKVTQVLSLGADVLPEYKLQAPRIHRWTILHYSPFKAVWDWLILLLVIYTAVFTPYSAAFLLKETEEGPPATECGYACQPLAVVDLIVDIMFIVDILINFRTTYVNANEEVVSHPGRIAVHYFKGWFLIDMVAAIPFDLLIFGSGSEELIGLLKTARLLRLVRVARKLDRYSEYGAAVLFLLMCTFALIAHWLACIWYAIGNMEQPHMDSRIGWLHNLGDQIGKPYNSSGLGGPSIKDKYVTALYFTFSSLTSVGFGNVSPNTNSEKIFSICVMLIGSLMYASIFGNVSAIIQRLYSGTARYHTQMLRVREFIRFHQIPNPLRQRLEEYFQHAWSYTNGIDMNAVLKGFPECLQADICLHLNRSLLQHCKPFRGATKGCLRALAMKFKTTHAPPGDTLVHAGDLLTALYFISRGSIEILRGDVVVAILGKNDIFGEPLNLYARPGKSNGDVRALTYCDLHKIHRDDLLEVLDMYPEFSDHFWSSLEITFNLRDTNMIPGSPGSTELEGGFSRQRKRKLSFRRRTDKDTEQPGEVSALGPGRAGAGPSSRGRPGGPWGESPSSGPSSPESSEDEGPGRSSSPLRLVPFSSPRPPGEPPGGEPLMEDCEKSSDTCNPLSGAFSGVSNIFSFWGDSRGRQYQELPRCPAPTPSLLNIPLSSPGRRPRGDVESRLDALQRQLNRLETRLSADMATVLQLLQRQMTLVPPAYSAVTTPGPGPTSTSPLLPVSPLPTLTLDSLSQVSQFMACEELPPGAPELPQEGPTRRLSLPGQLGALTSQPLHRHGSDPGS

| Compound | inhibition at 1 µM (hERG (KCNH2)) [%] | pIC50 [1] | also measured |
| --- | --- | --- | --- |
| Cc1nc(OCCCCCN2CCCCC2)cc(-c2ccc(F)cc2)n1 | 60 | – | – |
| Cc1cc(OC[C@@H](O)CN2CCN(c3ccc(Cc4ccc(F)cc4)cc3)CC2)c(C)c(C)c1N | 78 | – | – |
| c1ccc(CN2C[C@H](NC3CCCCC3)[C@@H](c3ccccc3)C2)cc1 | – | 6.24 | – |
| c1ccc(CN2C[C@@H](NC3CCCCC3)[C@H](c3ccccc3)C2)cc1 | – | 6.27 | – |
| C[C@@H](CN1CC[C@@]2(C)c3cccc(O)c3C[C@@H]1C2(C)C)OCc1ccccc1.Cl | 69 | – | Activity [2]: 96.6%; Activity [3]: 72.9%; Activity [4]: 89.1% |
| OC(COc1ccc2c(c1)CCC2)CN1CCC(c2nc3ccccc3[nH]2)CC1 (configuration not stated) | 99 | – | – |
| c1ccc(CN2C[C@H](NC3CCCCC3)[C@H](c3ccccc3)C2)cc1 | 28 | 6.25 | – |
| O=C(N[C@@H]1CN(Cc2ccccc2)C[C@H]1c1ccccc1)c1ccccc1 (racemic) | 45 | 5.72 | – |
| c1ccc(CN[C@@H]2CN(Cc3ccccc3)C[C@H]2c2ccccc2)cc1 (racemic) | 57 | 6.19 | – |
| O=C(N[C@@H]1CN(Cc2ccccc2)C[C@H]1c1ccccc1)C1CCCCC1 (racemic) | 31 | 6.32 | – |
| c1ccc(CN2C[C@@H](NCC3CCCCC3)[C@H](c3ccccc3)C2)cc1 (racemic) | 60 | 6.49 | – |
| c1ccc(CN2C[C@@H](Nc3ccccc3)[C@H](c3ccccc3)C2)cc1 (racemic) | 43 | 6.32 | – |
| O=C(N[C@@H]1CN(Cc2ccccc2)C[C@H]1C1CCCCC1)C1CCCCC1 (racemic) | 45 | 6.13 | – |
| c1ccc(CN[C@@H]2CN(Cc3ccccc3)C[C@H]2C2CCCCC2)cc1 (racemic) | 79 | 6.05 | – |
| c1ccc(CN2C[C@@H](NC3CCCCC3)[C@H](C3CCCCC3)C2)cc1 (racemic) | 35 | 6.13 | – |
| Cl.Cl.c1ccc(CN2C[C@@H](NC3CCCCC3)[C@H](c3ccccc3)C2)cc1 (racemic) | 8.4 | 6.29 | Activity (Rattus norvegicus [5]): 27%; Activity (Rattus norvegicus [6]): 166.7 mm3; Activity [3]: 92.3%; Activity (Rattus norvegicus [7]): 56%; Activity [4]: 95.3%; Activity (Rattus norvegicus [8]): 37%; Activity [9]: 90.8% |
| c1ccc(CN2C[C@@H](NCC3CCCCC3)[C@H](C3CCCCC3)C2)cc1 (racemic) | 60 | 6.25 | – |
| c1ccc([C@@H]2CN(C3CCCCC3)C[C@H]2NC2CCCCC2)cc1 (racemic) | – | 5.47 | – |
| c1ccc([C@@H]2CN(CC3CCCCC3)C[C@H]2NC2CCCCC2)cc1 (racemic) | 45 | 6.42 | – |
| c1ccc(CN2C[C@@H](NC3CCCCC3)[C@H](c3ccccc3)C2)cc1 (racemic) | – | – | Activity (Rattus norvegicus [10]): Dose-dependent effect |
